Experimental data published in ChEMBL document CHEMBL1806425, “Design and synthesis of 4-amino-2-phenylquinazolines as novel topoisomerase I inhibitors with molecular modeling” (Bioorg Med Chem, 2011).
Values after ≈ are worked out from the molar mass of the structure shown. Active and inactive are the calls of the source. The calls are words filed in the database; no cut-off is given here.

Experiments:
SK-MEL-2 = experiment: Cytotoxicity against human SK-MEL-2 cells by sulforhodamine B assay; type: functional, cell-based
SK-OV-3 = experiment: Cytotoxicity against human SKOV3 cells by sulforhodamine B assay; type: functional, cell-based
HCT-15 = experiment: Cytotoxicity against human HCT15 cells by sulforhodamine B assay; type: functional, cell-based
A549 = experiment: Cytotoxicity against human A549 cells by sulforhodamine B assay; type: functional, cell-based
Bos taurus [1] = species on record: Bos taurus; experiment: Inhibition of calf thymus DNA topoisomerase I assessed as relaxation of supercoiled DNA pBR322 at 100 ug/ml after 30 mins by agarose gel electrophoresis relative to camptothecin
Method in brief: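 Relaxation of 200 ng pBR322 supercoiled plasmid by 2 units calf thymus topo I, incubated with or without compound (20 mM DMSO stocks) for 30 min at 37 °C. Buffer: 35 mM Tris–HCl pH 8.0, 72 mM KCl, 5 mM MgCl2, 5 mM DTT, 2 mM spermidine, 0.01% BSA. The reaction was stopped with SDS/glycerol dye, then run on 1% agarose in TAE at 15 V for 6 h and stained.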

Bos taurus [2] = species on record: Bos taurus; experiment: Inhibition of calf thymus DNA topoisomerase I assessed as relaxation of supercoiled DNA pBR322 at 10 to 100 ug/ml after 30 mins by agarose gel electrophoresis
Method in brief: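 Relaxation of supercoiled pBR322 plasmid DNA (200 ng) by 2 units calf thymus topo I, incubated with or without compound at 37 °C for 30 min. Buffer: 35 mM Tris–HCl pH 8.0, 72 mM KCl, 5 mM MgCl2, 5 mM DTT, 2 mM spermidine, 0.01% BSA. Stopped with SDS/dye/glycerol solution. Run on 1% agarose gel in TAE at 15 V for 6 h, then stained. Compound stocks were 20 mM in DMSO.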

| SMILES | IC50 (SK-MEL-2) [µg/mL] | IC50 (SK-OV-3) [µg/mL] | IC50 (HCT-15) [µg/mL] | IC50 (A549) [µg/mL] | inhibition (Bos taurus [1]) | inhibition (Bos taurus [2]) |
| --- | --- | --- | --- | --- | --- | --- |
| c1ccc(-c2nc(NC3CCCCC3)c3ccccc3n2)cc1 | 9.63 (≈ 31.7 µM) | 9.82 (≈ 32.4 µM) | 2.76 (≈ 9.1 µM) | 7.23 (≈ 23.8 µM) | Active | – |
| COC(=O)CNc1nc(-c2ccccc2)nc2ccccc12 | 37.6 (≈ 128 µM) | 35.5 (≈ 121 µM) | 37.5 (≈ 128 µM) | 36.3 (≈ 124 µM) | Active | – |
| c1ccc(CNc2nc(-c3ccccc3)nc3ccccc23)cc1 | 31.2 (≈ 100 µM) | 31.7 (≈ 102 µM) | 13.9 (≈ 44.7 µM) | 15.1 (≈ 48.6 µM) | – | – |
| CN1CCN(c2nc(-c3ccccc3)nc3ccccc23)CC1 | 37 (≈ 122 µM) | 26.8 (≈ 88.2 µM) | 22.4 (≈ 73.5 µM) | 26.9 (≈ 88.3 µM) | Active | – |
| CCOC(=O)CCNc1nc(-c2ccccc2)nc2ccccc12.Cl | > 100 | > 100 | > 100 | > 100 | inactive | – |
| CN(C)CCN(C)c1nc(-c2ccccc2)nc2ccccc12 | 28.9 (≈ 94.4 µM) | 25.5 (≈ 83.3 µM) | 26.5 (≈ 86.4 µM) | 28.1 (≈ 91.8 µM) | Active | – |
| Cl.c1ccc(CNc2nc(-c3ccccc3)nc3ccccc23)cc1 | 15.8 | 9.5 | 6.13 | 9.79 | – | – |
| CN1CCCN(c2nc(-c3ccccc3)nc3ccccc23)CC1 | 36.5 (≈ 115 µM) | 26.1 (≈ 82 µM) | 20.1 (≈ 63.1 µM) | 24.1 (≈ 75.7 µM) | Active | – |
| CC[C@@]1(O)C(=O)OCc2c1cc1n(c2=O)Cc2cc3ccccc3nc2-1 [CAMPTOTHECIN] | 6.88 (≈ 19.7 µM) | 1.54 (≈ 4.42 µM) | 0.096 (≈ 0.276 µM) | 0.072 (≈ 0.207 µM) | – | Active |
| CNc1nc(-c2ccccc2)nc2ccccc12 | 24.4 (≈ 104 µM) | 33.6 (≈ 143 µM) | 21.2 (≈ 90 µM) | 29.3 (≈ 125 µM) | inactive | – |
| c1ccc(-c2nc(N3CCOCC3)c3ccccc3n2)cc1 | 65.2 (≈ 224 µM) | 57 (≈ 196 µM) | 51.8 (≈ 178 µM) | 52.8 (≈ 181 µM) | Active | – |
| CC(C)Nc1nc(-c2ccccc2)nc2ccccc12 | 16.5 (≈ 62.5 µM) | 16.9 (≈ 64.2 µM) | 4.11 (≈ 15.6 µM) | 7.53 (≈ 28.6 µM) | Active | – |
| COc1cccc2c1C(=O)c1c(O)c3c(c(O)c1C2=O)C[C@@](O)(C(=O)CO)C[C@@H]3O[C@H]1C[C@H](N)[C@H](O)[C@H](C)O1 [DOXORUBICIN] | 0.09 (≈ 0.166 µM) | 0.08 (≈ 0.147 µM) | 0.05 (≈ 0.092 µM) | – | – | – |
| COCCNc1nc(-c2ccccc2)nc2ccccc12 | 27.6 (≈ 98.9 µM) | 22.9 (≈ 82 µM) | 26.8 (≈ 96.1 µM) | 27.4 (≈ 98.3 µM) | Active | – |
